Laboratory results from ChEMBL document CHEMBL4376859, “Prodrugs for nitroreductase-based cancer therapy-3: Antitumor activity of the novel dinitroaniline prodrugs/Ssap-NtrB enzyme suicide gene system: Synthesis, in vitro and in silico evaluation in prostate cancer” (Eur J Med Chem, 2020).
Active and inactive are the calls of the source. The calls are words filed in the database; no cut-off is given here.

Legend:
Hep 3B2 [1] = assay: Cytotoxicity against human Hep3B cells assessed as cell viability at 9 to 150 uM after 24 hrs by MTT assay relative to control; type: functional
Procedure, shortened: (§1)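 Hep3B hepatoma, PC-3 prostate cancer and HUVEC (healthy control) cells were exposed to nitro compounds at 150, 75, 38, 19 and 9 µM for 24 h and 48 h. Viability was read by MTT assay, and IC50 values were derived from the growth inhibition curves.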

Hep 3B2 [2] = assay: Cytotoxicity against human Hep3B cells assessed as cell viability at 9 to 150 uM after 48 hrs by MTT assay relative to control; type: functional; procedure, shortened: as §1
[3] = Cytotoxicity against human HUVEC cells assessed as cell viability at 9 to 150 uM after 24 hrs by MTT assay relative to control; type: cell-based; conditions: read-out: Activity; procedure, shortened: as §1
[4] = Cytotoxicity against human HUVEC cells assessed as cell viability at 9 to 150 uM after 48 hrs by MTT assay relative to control; type: cell-based; conditions: read-out: Activity; procedure, shortened: as §1
Putative nitroreductase [5] = target: T1, Putative nitroreductase (Staphylococcus saprophyticus subsp. saprophyticus (strain ATCC 15305 / DSM20229 / NCIMB 8711 / NCTC 7292 / S-41), UniProt Q4A0P1); assay: Substrate activity at Staphylococcus saprophyticus nitroreductase expressed in Escherichia coli BL21 (DE3) assessed as retention time by HPLC analysis; type: ADME
T1 sequence (Q4A0P1 whole entry): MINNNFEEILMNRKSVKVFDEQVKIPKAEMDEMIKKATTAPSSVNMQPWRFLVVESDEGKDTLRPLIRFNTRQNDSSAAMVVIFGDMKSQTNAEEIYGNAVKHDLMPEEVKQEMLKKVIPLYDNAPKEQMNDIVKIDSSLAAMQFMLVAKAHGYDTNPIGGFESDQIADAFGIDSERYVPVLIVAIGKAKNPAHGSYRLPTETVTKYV

Putative nitroreductase [6] = target: T1, Putative nitroreductase; assay: Substrate activity at Staphylococcus saprophyticus nitroreductase NtrB assessed as Kcat/Km using NADH as cofactor in Tris-Cl buffer at pH 7.5 by HPLC analysis relative to CB1954/NfsB; type: ADME
PC-3 [7] = assay: Cytotoxicity against human PC3 cells […] Staphylococcus saprophyticus nitroreductase NtrB assessed as reduction in cell viability in presence of NADH as cofactor after 48 hrs by SRB assay; type: functional, cell-based; conditions: PC-3, 48 h
Procedure, shortened: (§2)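 Compounds were reduced outside the cells by purified His-tag (Ni column) Ssap-NtrB. The reaction mix held 600 µM NADH and compound (150, 39, 9 µM, or 180, 18, 1.8 nM) and was applied to PC-3 cells. Controls were compound alone in 25 mM Tris/HCl pH 7.5, and enzyme alone at 31 µg/mL. After 48 h, SRB absorbance was read at 492 nm and converted to % viability.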

PC-3 [8] = assay: Cytotoxicity against human PC3 cells assessed as cell viability at 9 to 150 uM after 24 hrs by MTT assay relative to control; type: functional; procedure, shortened: as §1
PC-3 [9] = assay: Cytotoxicity against human PC3 cells assessed as cell viability at 9 to 150 uM after 48 hrs by MTT assay relative to control; type: functional; procedure, shortened: as §1
PC-3 [10] = assay: Cytotoxicity against human PC3 cells assessed as reduction in cell viability after 48 hrs by SRB assay; type: functional, cell-based; procedure, shortened: as §2
PC-3 [11] = assay: Cytotoxicity against human PC3 cells […] Staphylococcus saprophyticus nitroreductase NtrB assessed as cell viability at 150 uM in presence of NADH as cofactor after 48 hrs by SRB assay relative to control; type: functional; conditions: PC-3, 48 h, read-out: Activity; procedure, shortened: as §2
Hep 3B2 [12] = assay: Cytotoxicity against human Hep3B cells assessed as cell viability after 48 hrs by MTT assay; type: functional, cell-based; procedure, shortened: as §1
Putative nitroreductase [13] = target: T1, Putative nitroreductase; assay: Substrate activity at Staphylococcus saprophyticus nitroreductase NtrB assessed as enzyme specific activity using NADH as cofactor in Tris-Cl buffer at pH 7.5 by HPLC analysis; type: ADME
[14] = substrate: NC(=O)c1cc(N2CC2)c([N+](=O)[O-])cc1[N+](=O)[O-]; assay: Substrate activity at Bacillus amyloliquefaciens nitroreductase ywrO assessed as Km using NADPH as cofactor in sodium phosphate buffer at pH 7.5 by HPLC analysis; type: ADME

## COCCC(=O)Oc1cc(N2CCOCC2)c([N+](=O)[O-])cc1[N+](=O)[O-]
Hep 3B2 [1]
  Activity: >80%
Hep 3B2 [2]
  Activity: >80%
[3]
  viability at 24 h, up to 150 µM: 51 to 80%
[4]
  viability at 48 h, up to 150 µM: 51 to 80%

## Nc1ccccc1Nc1ccc([N+](=O)[O-])cc1[N+](=O)[O-]
Putative nitroreductase [5]
  Retention_time: 16.85 min
Putative nitroreductase [6]
  fold change (FC): 0.41
PC-3 [7]
  IC50: 15 µM
Hep 3B2 [1]
  Activity: >80%
Hep 3B2 [2]
  Activity: >80%
PC-3 [8]
  Activity: >80%
PC-3 [9]
  Activity: >80%
[3]
  viability at 24 h, up to 150 µM: > 80%
[4]
  viability at 48 h, up to 150 µM: > 80%
PC-3 [10]
  Activity: inactive

## CC(C)CC(=O)Oc1cc(N2CCOCC2)c([N+](=O)[O-])cc1[N+](=O)[O-]
Putative nitroreductase [5]
  Retention_time: 24.6 min
Hep 3B2 [1]
  Activity: >80%
Hep 3B2 [2]
  Activity: >80%
[3]
  viability at 24 h, up to 150 µM: 51 to 80%
[4]
  viability at 48 h, up to 150 µM: 51 to 80%

## COc1cccc(Nc2ccc([N+](=O)[O-])cc2[N+](=O)[O-])c1
Putative nitroreductase [5]
  Retention_time: 18.56 min
PC-3 [11]
  viability at 150 µM: 50%
PC-3 [7]
  IC50: > 150 µM
Hep 3B2 [1]
  Activity: >80%
Hep 3B2 [2]
  Activity: >80%
PC-3 [8]
  Activity: >80%
PC-3 [9]
  Activity: >80%
[3]
  viability at 24 h, up to 150 µM: > 80%
[4]
  viability at 48 h, up to 150 µM: > 80%
PC-3 [10]
  Activity: inactive

## O=[N+]([O-])c1ccc(N2CCC[C@H]2CO)c([N+](=O)[O-])c1
Putative nitroreductase [5]
  Retention_time: 15.1 min
PC-3 [11]
  viability at 150 µM: 50%
PC-3 [7]
  IC50: > 150 µM
Hep 3B2 [1]
  Activity: >80%
Hep 3B2 [2]
  Activity: >80%
[3]
  viability at 24 h, up to 150 µM: > 80%
[4]
  viability at 48 h, up to 150 µM: > 80%
PC-3 [10]
  Activity: inactive

## CCNc1ccc([N+](=O)[O-])cc1[N+](=O)[O-]
Putative nitroreductase [5]
  Retention_time: 16.92 min
PC-3 [7]
  IC50: 6.43 µM
Hep 3B2 [1]
  Activity: 51 - 80%
Hep 3B2 [2]
  Activity: 51 - 80%
PC-3 [8]
  Activity: >80%
PC-3 [9]
  Activity: >80%
[3]
  viability at 24 h, up to 150 µM: > 80%
[4]
  viability at 48 h, up to 150 µM: > 80%
PC-3 [10]
  Activity: inactive

## CN(C)C(=O)Oc1cc(N2CCOCC2)c([N+](=O)[O-])cc1[N+](=O)[O-]
Putative nitroreductase [5]
  Retention_time: 19.28 min
Hep 3B2 [1]
  Activity: >80%
Hep 3B2 [2]
  Activity: >80%
[3]
  viability at 24 h, up to 150 µM: 51 to 80%
[4]
  viability at 48 h, up to 150 µM: 51 to 80%

## O=[N+]([O-])c1ccc(N2CCCCC2)c([N+](=O)[O-])c1
Hep 3B2 [12]
  IC50: 50.3 µM
Putative nitroreductase [5]
  Retention_time: 24.21 min
Putative nitroreductase [13]
  Activity: 0.49 U/mg
Hep 3B2 [1]
  Activity: 51 - 80%
PC-3 [8]
  Activity: >80%
PC-3 [9]
  Activity: >80%
[3]
  viability at 24 h, up to 150 µM: > 80%
[4]
  viability at 48 h, up to 150 µM: 51 to 80%
PC-3 [10]
  Activity: inactive

## O=[N+]([O-])c1cc([N+](=O)[O-])c(Nc2ccc(S(=O)(=O)O)cc2)cc1Nc1ccc(S(=O)(=O)O)cc1
Hep 3B2 [12]
  IC50: 71.9 µM
Putative nitroreductase [5]
  Retention_time: 4.4 min
Putative nitroreductase [6]
  fold change (FC): 2.37
Putative nitroreductase [13]
  Activity: 2.12 U/mg
Hep 3B2 [1]
  Activity: 51 - 80%
PC-3 [8]
  Activity: >80%
PC-3 [9]
  Activity: >80%
[3]
  viability at 24 h, up to 150 µM: > 80%
[4]
  viability at 48 h, up to 150 µM: > 80%

## CCC(=O)Oc1cc(N2CCOCC2)c([N+](=O)[O-])cc1[N+](=O)[O-]
Hep 3B2 [1]
  Activity: >80%
Hep 3B2 [2]
  Activity: >80%
[3]
  viability at 24 h, up to 150 µM: 51 to 80%
[4]
  viability at 48 h, up to 150 µM: 51 to 80%

## O=[N+]([O-])c1ccc(N2CCCC(O)C2)c([N+](=O)[O-])c1 (stereo not given)
Putative nitroreductase [5]
  Retention_time: 14.9 min
PC-3 [11]
  viability at 150 µM: 50%
PC-3 [7]
  IC50: 150 µM
Hep 3B2 [1]
  Activity: >80%
Hep 3B2 [2]
  Activity: >80%
[3]
  viability at 24 h, up to 150 µM: > 80%
[4]
  viability at 48 h, up to 150 µM: > 80%
PC-3 [10]
  Activity: inactive

## O=C(CC(F)(F)F)Nc1cc(N2CCOCC2)c([N+](=O)[O-])cc1[N+](=O)[O-]
Putative nitroreductase [5]
  Retention_time: 21.8 min
Putative nitroreductase [6]
  fold change (FC): 4.73
Putative nitroreductase [13]
  Activity: 0.99 U/mg
Hep 3B2 [1]
  Activity: 51 - 80%
Hep 3B2 [2]
  Activity: 51 - 80%
[3]
  viability at 24 h, up to 150 µM: > 80%
[4]
  viability at 48 h, up to 150 µM: 51 to 80%

## O=[N+]([O-])c1ccc(N2CCOCC2)c([N+](=O)[O-])c1
Putative nitroreductase [5]
  Retention_time: 19.38 min
Putative nitroreductase [6]
  fold change (FC): 1.25
PC-3 [11]
  viability at 150 µM: 50%
PC-3 [7]
  IC50: > 150 µM
Hep 3B2 [1]
  Activity: >80%
Hep 3B2 [2]
  Activity: 51 - 80%
PC-3 [8]
  Activity: >80%
PC-3 [9]
  Activity: >80%
[3]
  viability at 24 h, up to 150 µM: > 80%
[4]
  viability at 48 h, up to 150 µM: > 80%
PC-3 [10]
  Activity: inactive

## O=[N+]([O-])c1ccc(NC2CCCCC2)c([N+](=O)[O-])c1
Putative nitroreductase [5]
  Retention_time: 20.58 min
PC-3 [11]
  viability at 150 µM: 50%
PC-3 [7]
  IC50: > 150 µM
Hep 3B2 [1]
  Activity: >80%
Hep 3B2 [2]
  Activity: >80%
PC-3 [8]
  Activity: >80%
PC-3 [9]
  Activity: >80%
[3]
  viability at 24 h, up to 150 µM: > 80%
[4]
  viability at 48 h, up to 150 µM: > 80%
PC-3 [10]
  Activity: inactive

## O=[N+]([O-])c1ccc(Nc2cc(F)cc(F)c2)c([N+](=O)[O-])c1
Hep 3B2 [12]
  IC50: 89.4 µM
Putative nitroreductase [5]
  Retention_time: 17.74 min
Hep 3B2 [1]
  Activity: >80%
PC-3 [8]
  Activity: >80%
PC-3 [9]
  Activity: >80%
[3]
  viability at 24 h, up to 150 µM: 51 to 80%
[4]
  viability at 48 h, up to 150 µM: 51 to 80%
PC-3 [10]
  Activity: inactive

B1: Nitroreductase (Bacillus amyloliquefaciens) (protein)
chain: MKVLVLAVHPDMENSAVNKAWAEELKKHDELTVRELYKEYPDGQIDAEKERQLCEQYDRIVFQFPLYWYSAPPLLKTWMDHVLSYGWAYGSKGKALHGKELMLAVSVGAGEDAYQAGGSNHFTLSELLRPFQAMANFTGMTYLPAFALYGVNGADATDIHDNAKRLAAYIKKSF
[14]
  Km: 618 µM
  kcat: 8.2 s⁻¹
  kcat/Km: 13300 M⁻¹ s⁻¹
